Bioassay records (PubChem BioAssay)
Hck Nef HTS: blocks Nef-activated human Hck kinase; Recombinant Hck-YEEI plus Nef, Z-Lyte FRET kinase assay; inhibition, % at 20 µM; 220,000 compounds, 0.68% hits;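 active means Hck-Nef kinase inhibition above about 50%, limit read from the data; inactive means inhibition below that limit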;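 further: 0% = DMSO with Hck plus Nef and 100% = Hck alone without Nef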
Target sequence (P08631 whole entry, looked up): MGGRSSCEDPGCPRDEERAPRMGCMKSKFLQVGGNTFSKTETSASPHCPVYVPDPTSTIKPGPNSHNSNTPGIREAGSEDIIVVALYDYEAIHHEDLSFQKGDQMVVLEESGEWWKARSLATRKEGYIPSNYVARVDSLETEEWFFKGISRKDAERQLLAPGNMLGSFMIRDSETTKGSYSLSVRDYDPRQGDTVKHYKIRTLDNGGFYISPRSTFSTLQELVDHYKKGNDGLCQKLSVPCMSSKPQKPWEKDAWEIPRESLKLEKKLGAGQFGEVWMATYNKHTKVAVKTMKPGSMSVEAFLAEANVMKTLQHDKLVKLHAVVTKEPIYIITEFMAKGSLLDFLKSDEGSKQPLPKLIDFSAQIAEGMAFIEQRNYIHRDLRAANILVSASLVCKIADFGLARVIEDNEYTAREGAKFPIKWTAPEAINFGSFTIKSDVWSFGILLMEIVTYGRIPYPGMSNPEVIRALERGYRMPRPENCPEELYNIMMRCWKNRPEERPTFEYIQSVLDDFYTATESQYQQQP
Runt-SMMHC FRET: Runt domain-CBFb-SMMHC interaction inhibition; Cerulean-Runt/Venus-CBFb-SMMHC FRET ratio 530/480, 1 h; inhibition, % at 20 µM; 220,000 compounds, 0.74% hits; AID 1434;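 active means mean inhibition across duplicate retests at 20 µM reaching about 50%, limit read from the data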;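 further: 0% = DMSO wells and 100% = wells with excess untagged CBFb-SMMHC; inhibitors lower the FRET ratio by blocking Runt binding to CBFb-SMMHC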
RanGTP-Imp inh: inhibitors of RanGTP-importin-beta interaction, primary screen, biochemical, FRET, CFP-Ran, YFP-importin-beta, homogeneous; cell-free CFP-Ran/YFP-importin-beta FRET ratio; inhibition, % (concentration not given with the values); 300,000 compounds, 1.1% hits; AID 2216;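 active means more than half of the replicate wells show a fall in the fluorescence ratio signal beyond about 16%, limit read from the data, passing the limit was not always enough; inconclusive means exactly half of the replicate wells pass the set limit; inactive means fewer than half of replicates pass the limit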;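 further: 0% = DMSO wells and 100% = Ran loaded with GDP instead of GTP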
Runt-CBFb FRET: inhibitors of human RUNX1 Runt domain binding to CBFb. Q01196+Q13951. Cerulean-Runt/Venus-CBFb FRET ratio 530/480, 1 h. inhibition, % at 20 µM. 220,000 compounds, 0.46% hits;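 active means inhibition over about 50% at 20 µM in the single-dose screen, limit read from the data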;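 further: 0% = DMSO wells and 100% = excess unlabeled CBFb competitor control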
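Measured by: fluorescence energy transfer, 422 nm excitation, 530/480 nm emission; test system: Cerulean-tagged RUNX1 Runt domain (FRET donor) fusion protein; buffer or medium: Tris pH 7.5 buffer with BSA; compound: one dose, 20 µM compound, 1% DMSO; times: two 1 h room-temperature incubations shielded from light; benchmarks: unlabeled CBFb 5 µM, positive control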
CaV13 FRET inh: Primary screen for inhibitors of IQ motif and Ca2+-dependent inactivation inhibitor domain binding in CACNA1D, Förster resonance energy transfer in living cells, … | 340,000 compounds, 0.098% hits | AID 743397 | inhibition, % at 12.3 µM | HEK cells, CFP/YFP FRET ICDI-IQ, plate reader, 10 min; percent FRET-ratio fall versus neutral wells;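 active means mean replicate inhibition of at least 30% and at least 1% of replicates passing that level; inconclusive means only one of the two criteria is met; inactive means neither criterion is met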;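 further: 0% = median of the neutral control wells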
Hck-Nef confirm: Hck-Nef kinase inhibition, confirmation; AID 463188; 1,300 compounds, 28% hits; calls only at 10 µM; shares compounds with Hck Nef HTS; Recombinant Hck-YEEI:Nef, Z-Lyte FRET kinase assay;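 active means average inhibition of at least 50%, with Z-scores no higher than 3 in both the phospho-tyrosine peptide and fluorescence counterscreens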
Numbers without * were called inactive; i = inactive; ? = inconclusive; nt = no result given; + = active, no number. Sampled rows, rich in hits. Any-hit rate of the full collection: about 1.5%.

SMILES | Hck Nef HTS | Runt-SMMHC FRET | RanGTP-Imp inh | Runt-CBFb FRET | CaV13 FRET inh | Hck-Nef confirm
COc1ccc(Nc2nc(OC)nc(OC)n2)cc1 | nt | nt | -0.5 | nt | 5.2 | nt
N#Cc1c2nc3ccccc3nc2n2cc(NC(=O)c3ccc(F)cc3)ccc12 | 72.2* | -66.4 | nt | -29.9 | -5.2 | i
CS(=O)(=O)N(CC(=O)N/N=C/c1ccc(OCC(=O)N2CCOCC2)cc1)c1ccccc1Cl | 128.9* | 0.4 | -4.7 | -2.0 | -3.2 | i
O=C(NCCC1=CCCCC1)c1cc(-c2ccccn2)nc2ccccc12 | 59.9* | 1.2 | 4.3 | -0.2 | -6.0 | i
CCC(=O)c1cc2c(C)cc(=O)oc2c(C)c1O | -0.9 | 65.3 | 2.3 | 26.8 | nt | nt
O=C(N/N=C/c1ccc(-c2ccc(Cl)c(C(=O)O)c2)o1)c1cc2c(ccc3ccccc32)o1 | 71.7* | 80.3* | 8.0 | 12.7 | -133.7 | +
Cc1cc(O)ccc1Nc1nc(-c2cccs2)cs1 | 57.4* | 19.4 | 0.1 | 44.5 | -4.9 | nt
CCCCn1c(NS(=O)(=O)c2ccc(C)cc2)c(S(=O)(=O)c2ccccc2)c2nc3ccccc3nc21 | 97.1* | 39.1 | 13.5 | 3.1 | -17.2 | i
CCOC(=O)COc1ccc(/C=C2/SC(=Nc3ccccc3)N(Cc3cccnc3)C2=O)cc1OC | 70.9* | -5.0 | -4.2 | -8.7 | nt | i
O=C(CP(=O)(c1ccccc1)c1ccccc1)N/N=C/c1cc(Br)cc(Br)c1O | 3.7 | 59.6 | 21.0* | 30.6 | -4.7 | nt
O=C(CNCc1cccc(Cl)c1)N1CCc2ccccc2C1 | nt | nt | 1.8 | nt | -3.3 | nt
COc1cc(NS(=O)(=O)c2ccc(NC(=S)NC(=O)/C=C/c3ccco3)cc2)ncn1 | 90.7* | 7.6 | -0.4 | 15.3 | 9.5 | +
Cc1ccc(-n2sc3ccccc3c2=O)cc1S(=O)(=O)N1CCCCC1 | 114.8* | 21.9 | 3.2 | -34.8 | -5.0 | +
CCn1c(=N)c(S(=O)(=O)c2ccccc2)cc2c(=O)n3ccccc3nc21 | 18.4 | 90.5* | 169.8* | 20.6 | 32.5* | nt
Cc1c(Br)c([N+](=O)[O-])nn1CCCC(=O)Nc1sc2c(c1C(N)=O)CCC(C)C2 (centres undefined) | 4.2 | -2.6 | 1.7 | 5.9 | -1.2 | nt
O=C(NNC(=S)Nc1ccccc1)C1CCCCC1 | -1.0 | -0.5 | 178.1* | 1.4 | -4.9 | nt
COC(=O)c1ccc2nc(-c3ccccc3)c(Cc3cccc(Cl)c3)n2c1 | nt | nt | nt | nt | -6.9 | nt
CCNC(=O)/C(C#N)=C/c1c(N2CCN(C)CC2)nc2c(C)cccn2c1=O | nt | nt | -55.8 | nt | -2.1 | nt
O=C1NC(c2ccccn2)Nc2sc3c(c21)CCC3 (centres undefined) | 2.1 | -3.1 | -2.0 | 6.4 | -3.6 | nt
O=C(Nc1nn[nH]n1)c1cc(-c2ccc(Cl)c(Cl)c2Cl)nc2ccccc12 | 119.3* | -3.1 | 2.6 | 2.1 | -3.3 | i
O=Cc1cc(N=Nc2cccc(C(=O)O)c2)ccc1O | 26.4 | -7.8 | -2.5 | 1.6 | 12.8 | nt
COc1ccc2cc3cc(C(=O)Nc4ccc5c(c4)OCCO5)oc3nc2c1 | 51.8* | -40.7 | -1.4 | -7.0 | -5.6 | i
Cc1cnc(C2OCCO2)c2cccc(N)c12 | nt | nt | nt | nt | -18.8 | nt
Cc1ccc(NC(=S)NC(=O)/C=C/c2ccco2)c(O)c1 | 84.7* | -33.0 | 1.8 | -3.6 | -4.5 | +
COc1ccc(N=C2NC(=O)/C(=C\c3ccco3)S2)cc1 | 60.7* | -19.7 | -4.0 | -1.0 | -1.3 | i
SMILES | Hck Nef HTS | Runt-SMMHC FRET | RanGTP-Imp inh | Runt-CBFb FRET | CaV13 FRET inh | Hck-Nef confirm
Cc1cc2c(n1-c1ccc(Br)cc1)CC(C)(C)CC2=O | 99.3* | 1.4 | 0.8 | -3.1 | -3.7 | i
Cn1nc(C(C)(C)C)cc1N1C(=O)CCC1(C)C(=O)NC1CCCC1 (centres undefined) | nt | nt | nt | nt | -11.1 | nt
CC(=O)c1sc2ccccc2c1OC(=O)c1ccco1 | 31.5 | 36.7 | 37.5* | 13.1 | nt | nt
O=C(NNC(=S)Nc1ccccc1)C1CC1 | -1.4 | -3.1 | -2.6 | 1.4 | -8.5 | nt
Cc1[nH]c2ccccc2c1C(=O)CSc1nc2ncc(Cl)cc2[nH]1 | 72.3* | -9.9 | -3.8 | -2.6 | -2.9 | +
COc1ccc(/C=N/Nc2cn[nH]c(=O)c2Cl)cc1 | 72.2* | -0.2 | 2.0 | 0.7 | -6.2 | +
CC(=O)c1ccc(OCCCC(=O)OCC(=O)N2CCN(S(=O)(=O)c3ccc(C)cc3C)CC2)cc1 | nt | nt | nt | nt | -5.8 | nt
COc1cc2cc(C(=O)N3CCN(Cc4ccc5c(c4)OCO5)CC3)c(=O)oc2cc1OC | 28.6 | 54.7* | 6.4 | 27.8 | -12.9 | nt
CC(C)(C)C1CCc2c(sc3c2C(=O)NC(c2ccco2)N3)C1 (centres undefined) | 4.6 | 5.7 | 4.3 | 1.7 | -7.4 | nt
CCC12CN3CC(CC)(CN(C1)C3c1ccc([N+](=O)[O-])o1)C2=O (centres undefined) | 50.1* | -1.5 | 3.8 | 1.3 | 9.3 | i
Cc1cccc(NC(=S)N/N=C/c2cccc([N+](=O)[O-])c2)c1 | 0.7 | 0.1 | -1.1 | 1.3 | nt | nt
N#C/C(=C\c1ccc(OC(=O)c2cccs2)cc1)c1nc2ccccc2[nH]1 | 56.8* | -25.1 | 5.5 | -0.2 | -1.7 | +
N#Cc1c(N)sc(=S)c2c1CCN(Cc1ccccc1)C2 | nt | 31.2 | nt | 25.4 | nt | nt
Fc1ccccc1/C=N/Nc1ncnc2nc[nH]c12 | 55.7* | -0.9 | -2.8 | -0.1 | -9.6 | +
COCCCN1C2=C(C(=O)CC(C)(C)C2)C(c2ccc(OC)c(OC)c2)C2=C1CC(C)(C)CC2=O | nt | nt | 0.9 | nt | -20.1 | nt
COc1ccc(-c2cc(=O)oc3cc(OCC(=O)c4cccc([N+](=O)[O-])c4)ccc23)cc1 | 80.1* | 19.7 | 6.2 | 5.3 | -14.0 | i
CCN1CCN(Cc2ccc(NC(=O)c3ccc(C)c(NC(=O)c4ccno4)c3)cc2C(F)(F)F)CC1 | 101.2* | 2.9 | -1.2 | 0.7 | -5.3 | +
O=C(O)CCCCCN1C(=O)/C(=C/c2cn(-c3ccccc3)nc2-c2cccs2)SC1=S | nt | nt | nt | nt | -6.0 | nt
COc1ccc(C(=O)NCC2CCCCC2)cc1S(=O)(=O)N1CCOCC1 | nt | nt | nt | nt | -2.4 | nt
COc1ccc(C(=O)Nc2ccc(C(=O)N3CCCCC3C)cc2)c(OC)c1OC (centres undefined) | nt | nt | 3.4 | nt | -5.8 | nt
CCOc1ccc(N(CC(=O)Nc2ccc(C)c(Cl)c2)S(C)(=O)=O)cc1 | nt | nt | 2.6 | nt | -0.8 | nt
O=C(c1ccccc1)c1ccc2nc(-c3ccco3)c(-c3ccco3)nc2c1 | 58.5* | -33.0 | 0.3 | 5.1 | -7.5 | nt
